We go through 3 molecules from paper PMC4267758 (Journal of molecular biology, 2014).

Entries after “also recorded” stand apart in the source; their conditions may differ. Like-named read-outs stand apart in the source and are kept apart here. Where no end group is shown, it is not given here. The star is where a group is joined. MTSL = methane thiosulphonate spin label, CC1(C)C=C(CS*)C(C)(C)N1[O]

Assay [1] relates to Pyk2-FAT. Briefly: Paramagnetic relaxation enhancement. Type of assay: binding, human. As to conditions: PRE, MTSL-labeled peptide, Pyk2-FAT:peptide 1:0.2, 20 mM MES, pH 6.2. A digest of the protocol:
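Single-cysteine peptide variants in 20 mM phosphate pH 7.2 were reacted with fivefold molar excess MTSL for 8 h at room temperature. They were HPLC-repurified, lyophilized and redissolved in 20 mM MES pH 6.2, then added to uniformly 15N-labelled Pyk2-FAT. The reduced reference used fivefold molar excess ascorbic acid for 1 h. Per-residue Iox/Ired peak-intensity ratios were computed, excluding prolines and overlapped peaks.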

The test system of assay [2] is FAT-like domain from G-protein-coupled receptor kinase-interacting protein 1 (GIT1). The note with it: ref [41]; cited from earlier work.
Assay [3] concerns FAK-FAT. The note with it: ref [39] (b5), [39], [40]; cited from earlier work.
For assay [4], the system named is Pyk2-FAT. Briefly: Sedimentation equilibrium AUC. Type of assay: binding, human. As to conditions: AUC-SE; for Kd: two site hetero-association model (A+B+B↔ABB), 1:2 Pyk2-FAT to peptide, 20 mM MES, pH 6.2, 4 °C, Monte Carlo error, 500 iterations, confidence level 0.68. Summed up: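 Sedimentation equilibrium at 4 °C in 20 mM MES, 50 mM NaCl, pH 6.2. Rotor speeds 18.4, 26.9 and 46k rpm, equilibrium reached at 30, 26 and 18 h. Loading 35–96 μM. Absorbance read at 280 and 230 nm, 0.001 cm radial steps, 20 replicates per point. Global least-squares fit across speeds to the A+B+B↔ABB model.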

Assay [5] has as its system Pyk2-FAT. The assay can be described thus: Co-crystal structure with Pyk2-FAT. Type of assay: binding, human. The note with it: PDB 4R32, 3.5 Å, one at H1/H4, one at H2/H3.
The test system of assay [6] is Pyk2-FAT. Briefly: Reverse NMR titration: unlabeled Pyk2-FAT added to 15N-labeled paxillin ligand. Type of assay: binding, human. The note with it: 1H-15N HSQC/TROSY, ratios up to 1:2, 20 mM MES, pH 6.2. Summed up: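 Unlabelled Pyk2-FAT was titrated into a 15N-labelled ligand in 20 mM MES pH 6.2, with 15N-1H HSQC spectra at 600/800 MHz and 305 K. Ligands were an expressed chicken paxillin 139–163 peptide or His-tagged chicken paxillin 133–290. […] Ratios were 1:0.2–1:2.0.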

The test system of assay [7] is Pyk2-FAT. Briefly: Isothermal titration calorimetry. Type of assay: binding, human. Summed up:
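Human Pyk2 FAT domain (residues 871–1005) with an N-terminal His6 tag, expressed in E. coli BL21(DE3) and purified by Ni-affinity then gel filtration. The cell held 10 μM protein in 20 mM MES, pH 6.2. The syringe held chicken paxillin LD-motif peptides (100 μM) or the His-tagged paxillin 133–290 fragment (50 μM). Solutions degassed; 2 μl injections, 120 s apart, at 25°C. Ligand-into-buffer heats subtracted. Fits used one-site or two-site sequential models. Run in duplicate.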

Assay [8] relates to Pyk2-FAT. Briefly: NMR titration / chemical shift perturbation of 15N-labeled Pyk2-FAT. The note with it: 15N-HSQC/TROSY titration, Pyk2-FAT:ligand 1:0.2 to 1:2, 20 mM MES, pH 6.2, 305K. Type of assay: binding, human. A digest of the protocol:
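15N-labeled Pyk2-FAT (400–500 μM in 20 mM MES, pH 6.2) titrated at 305 K with chicken LD peptides at protein:peptide ratios of 1:0.2 to 1:2. Peptide stocks were in dialysis buffer, pH readjusted to 6.2. 15N-HSQC spectra recorded at 600/800 MHz. Weighted shift Δav = [(ΔH² + (ΔN/5)²)/2]^1/2. For PRE, MTSL-labeled peptides were added at 1:0.2 and Iox/Ired taken after ascorbate reduction.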

In assay [9] the test system is Pyk2-FAT. The assay can be described thus: H/D exchange NMR of Pyk2-FAT complexes. More on the design: species or system human. As to conditions: H/D exchange in D2O, fast 15N-HSQC, up to 10 h. Summed up: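 15N-labelled Pyk2-FAT complexes (400–500 μM, 20 mM MES pH 6.2) were lyophilized and rehydrated in D2O. FAST 1H-15N HSQC spectra were recorded at intervals up to 10 h at 305 K. HSQC spectra in H2O before and after exchange checked structural integrity.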

The test system of assay [10] is Pyk2-FAT. The assay can be described thus: Steady-state 1H-15N heteronuclear NOE. More on the design: species or system human. As to conditions: 600 MHz, 305 K; relative to free Pyk2-FAT, loop regions. A digest of the protocol: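 Steady-state 1H-15N heteronuclear NOE was measured at 600 MHz, 305 K on 15N-labelled Pyk2-FAT, free and bound to LD-motif peptide. Protein was at 400–500 μM in 20 mM MES pH 6.2. NOE values were taken as peak-intensity ratios of 1H-saturated to unsaturated spectra.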

The target in assay [11] is Pyk2 focal adhesion-targeting (Pyk2-FAT) domain (human, UniProt Q14289 871-1005). The assay can be described thus: NMR paramagnetic relaxation enhancement.

As for “LD2MTSL: methane thiosulphonate (MTSL)-derivatized LD2 peptide (GSNLSELDRLLLELNAVC(MTSL)HNPPSGF)”, the “H2/H3 residues of Pyk2-FAT affected by spin-labeled peptide” value in assay [1] is on record as “residues from H2/H3 disappeared or showed reduced intensity”.

In the case of “LD2: paxillin derived peptide LD2 (chicken paxillin; residues 139–163), chemically synthesized (GSNLSELDRLLLELNAVQHNPPSGF)”, the “binding site on GIT1 FAT-like domain” value in [2] was “located exclusively at the H1/H4 surface”. The “preferred binding site on FAK-FAT” value in [3] was “specifically recognizes the H1/H4 site of FAK-FAT; also recorded: preferentially binds to the helices H1 and H4 interface (H1/H4) site”. The “global free energy difference between first and second sites (ΔGAB and ΔGABB)” value in [4] (1:2 stoichiometry, two-site hetero-association model) was -3.18 kJ/mol. In addition, the “Delta G, single site (1:1)” value in assay [4] (single site hetero-association model, T = 277.149994K, RT = 0.551kcal/mol) is -31.8 kJ/mol. Moreover, the “Delta G, first binding site (1:2)” value in [4] (two site hetero-association model, first site, T = 277.149994K, RT = 0.551kcal/mol) was -31.2 kJ/mol. Further, the “Delta G, second binding site (both occupied)” value in assay [4] (two site hetero-association model, second site, T = 277.149994K, RT = 0.551kcal/mol) was -28 kJ/mol. The Kd was 1.32 ± 0.02 µM in assay [4] (read-out: KAB (first site), 1:2 stoichiometry) and 5.3 ± 0.12 µM in assay [4] (read-out: KABB (second site), 1:2 stoichiometry). Further, the “peptide molecules bound per Pyk2-FAT in crystal” value in assay [5] is on record as “two LD2 peptides bind to one molecule of Pyk2-FAT”. Besides, the “effect of unlabeled Pyk2-FAT on resonances of 15N-labeled ligand” value in [6] was “most of the LD2 resonances were broadened beyond detection”. Besides, in [7] (discussion statement, H1/H4 versus H2/H3), the “relative binding at H1/H4 and H2/H3 sites of Pyk2-FAT” value was “binds to both H1/H4 and H2/H3 sites of Pyk2-FAT equally well”. Besides, the “affinity preference for H2/H3 site over H1/H4 site of Pyk2-FAT” value in [7] (from ITC and AUC studies) turned out to be 5 fold. Further, in assay [8], the “binding sites / site preference on Pyk2-FAT by NMR” value is on record as “H2/H3 is the stronger binding site”. Moreover, the “amide H/D exchange protection of Pyk2-FAT in complex” value in assay [9] was “residues from H2/H3 and H1/H4 were protected even after 10 hrs”. For the same molecule, the “steady-state 1H-15N NOE of Pyk2-FAT amides upon ligand binding” value in [10] is “significantly increased relative to free Pyk2-FAT”.

For GSNLSELDRLLLELNAVC(MTSL)HNPPSGF (peptide, UniProt P49024 139-163, looked up) [spin-labeled LD2 (Q156C) peptide], in assay [11], the binding result is given as “binds”.
